# According to ChEMBL document CHEMBL1134672, “Design and synthesis of 4-substituted benzamides as potent, selective, and orally bioavailable I(Ks) blockers” (J Med Chem, 2001):
# System: not listed separately
# Experiment: Bioavailability in rat
# Format: ADME, organism-based
# Settings: in vivo
# Method in brief: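 Rats were dosed orally and screened for plasma drug levels. Compounds reaching plasma concentrations of >75 nM were then tested individually for oral bioavailability by standard methods.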
row,Structure (SMILES),bioavailability [%]
1,CCCCc1noc(-c2ccc(C(=O)NC[C@H]3CCCC3(C)C)cc2)n1,< 1
2,"CC1(C)CCCC1CNC(=O)c1ccc(-c2noc(CCC(F)(F)F)n2)cc1 (single isomer, unassigned; form 2)",23

# System: not listed separately
# Experiment: Compound was evaluated for half life period when administered intravenously
# Format: ADME, organism-based
# Settings: in vivo, iv
# Method in brief: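 Half-life was determined in rats after intravenous administration.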
row,Structure (SMILES),half-life [h]
1,CCCCc1noc(-c2ccc(C(=O)NC[C@H]3CCCC3(C)C)cc2)n1,4.2
2,"CC1(C)CCCC1CNC(=O)c1ccc(-c2noc(CCC(F)(F)F)n2)cc1 (single isomer, unassigned; form 2)",3.2

# Target: T1, Potassium voltage-gated channel subfamily KQT member 1 (Cavia porcellus, UniProt O70344)
# T1 sequence (O70344 whole entry): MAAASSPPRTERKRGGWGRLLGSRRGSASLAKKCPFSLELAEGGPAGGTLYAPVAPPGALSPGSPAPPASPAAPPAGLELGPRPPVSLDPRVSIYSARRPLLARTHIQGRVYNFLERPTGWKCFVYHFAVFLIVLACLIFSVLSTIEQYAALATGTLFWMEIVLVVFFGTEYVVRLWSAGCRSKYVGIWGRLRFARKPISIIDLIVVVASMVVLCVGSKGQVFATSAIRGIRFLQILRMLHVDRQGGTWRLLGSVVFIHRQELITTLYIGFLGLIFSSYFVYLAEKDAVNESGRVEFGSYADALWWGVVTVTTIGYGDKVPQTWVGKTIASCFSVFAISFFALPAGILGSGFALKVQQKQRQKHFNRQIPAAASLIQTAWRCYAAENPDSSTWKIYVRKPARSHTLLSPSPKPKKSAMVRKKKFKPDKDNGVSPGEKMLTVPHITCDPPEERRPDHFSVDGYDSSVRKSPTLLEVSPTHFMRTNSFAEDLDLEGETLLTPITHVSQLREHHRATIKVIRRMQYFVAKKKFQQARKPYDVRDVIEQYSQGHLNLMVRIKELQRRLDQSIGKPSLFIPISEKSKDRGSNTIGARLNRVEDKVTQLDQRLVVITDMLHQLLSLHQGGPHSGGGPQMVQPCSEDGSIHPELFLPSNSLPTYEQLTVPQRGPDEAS
# Experiment: Molar concentration required to inhibit 50% of the activating delayed-rectifier K+ current in isolated guinea pig ventricular myocytes
# Settings: not given
# Method in brief: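 Native IKs recorded by voltage clamp in isolated guinea pig ventricular myocytes, with ionic solutions and voltage protocol designed to isolate IKs from other currents.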
row,Structure (SMILES),IC50 [nM]
1,CCCCCCOc1ccc(C(=O)NC2CCC(C)(C)C2)cc1 (stereo unspecified),360
2,CCCCCCOc1ccc(C(=O)N2CCC(C(C)(C)C)C2)cc1 (stereo unspecified),> 3000
3,CCCCCCOc1ccc(C(=O)CCN2CCCCC2)cc1,4000
4,CCCCCCOc1ccc(C(=O)NCCC(C)(C)C)cc1,250
5,CCCCCCOc1ccc(C(=O)NCCN(CC)CC)cc1,3500
6,CC(C)(C)CCNC(=O)c1ccc(-c2nc(-c3ccccc3)no2)cc1,130
7,CCCCc1noc(-c2ccc(C(=O)NCCC(C)(C)C)cc2)n1,23
8,CCCCCCOc1ccc(C(=O)NCC2CCCC(C)(C)C2)cc1 (stereo unspecified),370
9,CC(C)(C)CCNC(=O)c1ccc(-c2ccccc2)cc1,540
10,CCCCc1noc(-c2ccc(C(=O)NC[C@H]3CCCC3(C)C)cc2)n1,2
11,CN1C(=O)[C@H](NC(=O)/C=C/c2ccc(Cl)cc2Cl)N=C(c2ccccc2)c2ccccc21,31
12,CCCCc1noc(-c2ccc(C(=O)NC[C@@H]3CCCC3(C)C)cc2)n1,9
13,CCCCCCOc1ccc(C(=O)NC2CCCC2(C)C)cc1 (stereo unspecified),> 30000
14,CCN(CC)C(=O)COc1ccc(C(C)(C)CC(C)(C)C)cc1,5000
15,CC(C)(C)CCNC(=O)c1ccc(-n2ccc3ccccc32)cc1,260
16,"CCCCCCOc1ccc(C(=O)NCC2CCCC2(C)C)cc1 (single isomer, unassigned; form 1)",710
17,"CCCc1noc(-c2ccc(C(=O)NCC3CCCC3(C)C)cc2)n1 (single isomer, unassigned; form 1)",27
18,"CC1(C)CCCC1CNC(=O)c1ccc(-c2nc(CC3CC3)no2)cc1 (single isomer, unassigned; form 1)",23
19,"CC1(C)CCCC1CNC(=O)c1ccc(-c2noc(CCC(F)(F)F)n2)cc1 (single isomer, unassigned; form 1)",27
20,"CCCCCCOc1ccc(C(=O)NCC2CCCC2(C)C)cc1 (single isomer, unassigned; form 2)",160
21,"CCCc1noc(-c2ccc(C(=O)NCC3CCCC3(C)C)cc2)n1 (single isomer, unassigned; form 2)",10
22,"CC1(C)CCCC1CNC(=O)c1ccc(-c2nc(CC3CC3)no2)cc1 (single isomer, unassigned; form 2)",18
23,"CC1(C)CCCC1CNC(=O)c1ccc(-c2noc(CCC(F)(F)F)n2)cc1 (single isomer, unassigned; form 2)",40
24,CCCCCCOc1ccc(C(=O)NCC2CCCCC2(C)C)cc1 (stereo in doubt; 13(A)),1400
25,CCCCCCOc1ccc(C(=O)NCC2CCCCC2(C)C)cc1 (stereo in doubt; 13(B)),> 3000
26,Cc1noc(-c2ccc(C(=O)NCC3CCCC3(C)C)cc2)n1 (stereo in doubt; 21(A)),220
27,Cc1noc(-c2ccc(C(=O)NCC3CCCC3(C)C)cc2)n1 (stereo in doubt; 21(B)),580
